Test results published in ChEMBL document CHEMBL5107948, “Activity-based protein profiling reveals deubiquitinase and aldehyde dehydrogenase targets of a cyanopyrrolidine probe” (RSC Med Chem, 2021).
Calls of active or inactive are those of the source. No cut-off for these calls is given here.

Assays:
[1] = molecular target: 4-trimethylaminobutyraldehyde dehydrogenase (Homo sapiens) (UniProt P49189); test: Inhibition of ALDH9A1 in human HEK293 cells at 130 to 2000 nM in presence of ABP MT16-205 by Competitive pulldown based immunoblotting analysis; assay type: cell-based; details: dose 130-2000 nM, DDE = dose-dependent effect
Chain of 4-trimethylaminobutyraldehyde dehydrogenase (Homo sapiens) (P49189 whole entry): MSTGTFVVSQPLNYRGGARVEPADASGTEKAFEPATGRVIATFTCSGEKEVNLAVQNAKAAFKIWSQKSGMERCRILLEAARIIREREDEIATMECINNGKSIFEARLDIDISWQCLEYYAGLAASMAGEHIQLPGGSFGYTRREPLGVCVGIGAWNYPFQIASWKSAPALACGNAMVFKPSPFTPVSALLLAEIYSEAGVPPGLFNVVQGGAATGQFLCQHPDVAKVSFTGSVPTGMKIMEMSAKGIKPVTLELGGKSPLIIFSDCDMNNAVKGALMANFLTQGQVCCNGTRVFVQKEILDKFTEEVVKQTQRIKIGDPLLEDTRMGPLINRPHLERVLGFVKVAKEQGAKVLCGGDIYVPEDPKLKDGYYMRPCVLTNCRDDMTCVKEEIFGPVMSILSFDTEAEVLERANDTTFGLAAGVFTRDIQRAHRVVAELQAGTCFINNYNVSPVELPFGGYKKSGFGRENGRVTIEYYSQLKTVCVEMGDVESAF
How it was run: (§1)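 Lysates AzTB-clicked, streptavidin bead pulldown (2 h RT), boiled elution, SDS-PAGE. Target detected by immunoblot: 3% BSA/TBS-T block, primary antibody 1.5 h RT or overnight at 4 °C, HRP secondary, chemiluminescence.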

[2] = molecular target: 4-trimethylaminobutyraldehyde dehydrogenase (Homo sapiens) (UniProt P49189); test: Binding affinity to ALDH9A1 in human HEK293 cells at 130 to 500 nM in presence of ABP MT16-205 by LFQ-NanoLC-MS/MS analysis; assay type: cell-based; details: dose 130-500 nM, DDE = dose-dependent effect
How it was run: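 Competition format: HEK293 cells pre-treated 1 h with competitor or DMSO, then exposed to ABP MT16-205. Lysis in PBS/Triton/SDS buffer, AzRB click ligation, NeutrAvidin pulldown, on-bead TCEP/chloroacetamide treatment and overnight tryptic digestion. Label-free LC-MS/MS; two-sample t-test versus control (n=3, permutation FDR 0.01, S0=1).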

[3] = molecular target: T1, Ubiquitin carboxyl-terminal hydrolase 30 (Homo sapiens) (UniProt Q70CQ3); test: Inhibition of GST-tagged recombinant USP30 (unknown origin) using Ub-Lys-TAMRA as substrate at 1 uM incubated for 30 mins by fluorescence polarization assay
T1 sequence (whole entry): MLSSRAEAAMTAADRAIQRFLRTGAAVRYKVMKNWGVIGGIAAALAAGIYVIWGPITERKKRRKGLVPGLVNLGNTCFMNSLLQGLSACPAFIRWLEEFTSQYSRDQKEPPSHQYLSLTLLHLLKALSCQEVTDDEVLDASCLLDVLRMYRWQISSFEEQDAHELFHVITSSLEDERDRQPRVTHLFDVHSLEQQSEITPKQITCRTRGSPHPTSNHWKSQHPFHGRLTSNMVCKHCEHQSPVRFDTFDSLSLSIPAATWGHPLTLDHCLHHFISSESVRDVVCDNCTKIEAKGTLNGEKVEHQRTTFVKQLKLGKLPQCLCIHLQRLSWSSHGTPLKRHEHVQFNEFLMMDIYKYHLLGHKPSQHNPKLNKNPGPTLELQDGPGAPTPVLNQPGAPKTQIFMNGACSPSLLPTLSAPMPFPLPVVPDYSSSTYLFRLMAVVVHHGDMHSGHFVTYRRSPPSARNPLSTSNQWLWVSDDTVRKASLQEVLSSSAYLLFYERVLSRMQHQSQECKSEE

[4] = molecular target: Ubiquitin carboxyl-terminal hydrolase isozyme L1 (Homo sapiens) (UniProt P09936); test: Inhibition of UCHL1 in human HEK293 cells at 130 to 2000 nM in presence of ABP MT16-205 by Competitive pulldown based immunoblotting analysis; assay type: cell-based; details: dose 130-2000 nM, DDE = dose-dependent effect; how it was run: as §1
Chain of Ubiquitin carboxyl-terminal hydrolase isozyme L1 (Homo sapiens) (P09936 whole entry, looked up): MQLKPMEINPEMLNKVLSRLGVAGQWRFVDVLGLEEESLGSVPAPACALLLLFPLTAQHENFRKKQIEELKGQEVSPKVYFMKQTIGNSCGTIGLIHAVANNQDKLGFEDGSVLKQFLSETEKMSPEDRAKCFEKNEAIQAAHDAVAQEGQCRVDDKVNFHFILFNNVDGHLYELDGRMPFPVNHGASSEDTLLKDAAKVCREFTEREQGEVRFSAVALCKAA

[5] = molecular target: 4-trimethylaminobutyraldehyde dehydrogenase (Homo sapiens) (UniProt P49189); test: Binding affinity to ALDH9A1 in human HEK293 cells assessed as fold change at 130 nM incubated for 3 to 6 hrs by LFQ-chemical proteomics analysis; assay type: cell-based; details: time 3-6 hrs
How it was run: (§2)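 HEK293 cells exposed to alkyne ABP or DMSO for 3, 6 or 18 h, washed, lysed in PBS/1% Triton X-100/0.1% SDS. Lysates (400 µg, biological triplicates) CuAAC-ligated to AzRB (100 µM, CuSO4 1 mM, TCEP 1 mM, TBTA 100 µM, 1 h RT). NeutrAvidin enrichment, on-bead TCEP/CAA reduction-alkylation, overnight trypsin digest at 37 °C, LC-MS/MS label-free quantification. Two-sample t-test against DMSO (n=3, permutation FDR 0.01, S0=1).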

[6] = molecular target: Ubiquitin carboxyl-terminal hydrolase isozyme L1 (Homo sapiens) (UniProt P09936); test: Inhibition of UCHL1 in human HEK293 cells assessed as reduction in UCHL1-Ub level using HA-Ub-VME as substrate at 0.001 to 30 uM incubated for 1 hr by immunoblotting analysis; assay type: cell-based; details: dose 0.001-30 µM
How it was run: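 Near-confluent HEK293 cells treated with compound in medium for 1 h at 37 °C, lysed in Tris/NP-40/CHAPS buffer with benzonase. Lysate (20 µg) reacted with HA-Ahx-Ahx-Ub-VME (0.5 µg) 15 min at room temperature, boiled 5 min at 95 °C in SDS loading buffer with BME, SDS-PAGE and immunoblot.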

[7] = molecular target: T2, Aldehyde dehydrogenase, mitochondrial (Homo sapiens) (UniProt P05091); test: Binding affinity to ALDH2 in human HEK293 cells assessed as fold change at 130 nM incubated for 3 to 6 hrs by LFQ-chemical proteomics analysis; assay type: cell-based; details: time 3-6 hrs; how it was run: as §2
T2 sequence (whole entry): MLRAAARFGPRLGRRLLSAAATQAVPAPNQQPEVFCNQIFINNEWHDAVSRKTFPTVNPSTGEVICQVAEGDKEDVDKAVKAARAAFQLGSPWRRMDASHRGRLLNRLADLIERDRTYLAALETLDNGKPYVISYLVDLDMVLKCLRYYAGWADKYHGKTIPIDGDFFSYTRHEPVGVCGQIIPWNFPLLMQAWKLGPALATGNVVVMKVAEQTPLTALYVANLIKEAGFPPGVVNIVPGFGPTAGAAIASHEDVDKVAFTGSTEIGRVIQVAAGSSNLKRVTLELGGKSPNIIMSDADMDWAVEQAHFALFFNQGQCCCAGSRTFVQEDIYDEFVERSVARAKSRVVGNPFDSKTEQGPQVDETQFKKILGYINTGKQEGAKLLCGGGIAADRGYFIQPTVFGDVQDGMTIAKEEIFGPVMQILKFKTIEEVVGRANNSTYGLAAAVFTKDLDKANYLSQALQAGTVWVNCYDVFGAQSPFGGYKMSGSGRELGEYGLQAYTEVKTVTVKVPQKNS

[8] = molecular target: T3, Glutamine amidotransferase-like class 1 domain-containing protein 3, mitochondrial (Homo sapiens) (UniProt P0DPI2); test: Binding affinity to GATD3A in human HEK293 cells assessed as fold change at 130 nM incubated for 3 to 6 hrs by LFQ-chemical proteomics analysis; assay type: cell-based; details: time 3-6 hrs; how it was run: as §2
T3 sequence (whole entry): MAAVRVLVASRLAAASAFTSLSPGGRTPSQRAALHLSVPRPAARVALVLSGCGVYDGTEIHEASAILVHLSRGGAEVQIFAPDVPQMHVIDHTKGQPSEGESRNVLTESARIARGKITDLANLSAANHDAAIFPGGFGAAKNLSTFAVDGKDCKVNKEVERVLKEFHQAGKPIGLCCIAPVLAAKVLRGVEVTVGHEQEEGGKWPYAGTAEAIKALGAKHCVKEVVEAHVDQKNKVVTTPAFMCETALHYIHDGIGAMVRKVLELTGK

[9] = molecular target: T3, Glutamine amidotransferase-like class 1 domain-containing protein 3, mitochondrial (Homo sapiens); test: Binding affinity to GATD3A in human HEK293 cells assessed as fold change at 30 nM incubated for 3 to 18 hrs by LFQ-chemical proteomics analysis; assay type: cell-based; details: time 3-18 hrs; how it was run: as §2
[10] = molecular target: Ubiquitin carboxyl-terminal hydrolase isozyme L1 (Homo sapiens) (UniProt P09936); test: Binding affinity to UCHL1 in human HEK293 cells at 40 nM incubated for 3 hrs by In-gel fluorescence analysis; assay type: cell-based
How it was run: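 HEK293 cells given 10–2500 nM ABP for 3, 6 or 18 h. Lysates clicked to AzTB, mixed with Laemmli buffer at 0.31% v/v final BME for 5 min without boiling, resolved on 12% acrylamide gels, imaged by in-gel TAMRA fluorescence.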

| Compound | inhibition [1] | Activity [2] | inhibition [3] | inhibition [4] | fold change (FC) [5] | inhibition [6] | fold change (FC) [7] | fold change (FC) [8] | fold change (FC) [9] | Activity [10] |
| --- | --- | --- | --- | --- | --- | --- | --- | --- | --- | --- |
| N#CN1CC[C@H](C(=O)Nc2ncc(-c3ccccc3)s2)C1 | Dde | Dde | Active | Dde | – | – | – | – | – | – |
| C#Cc1ccc(-c2cnc(NC(=O)[C@H]3CCN(C#N)C3)s2)cc1 | – | – | Active | – | > 64 | Active | > 64 | > 64 | > 16 | Active |
